Common to all, as to assay type: nucleic-acid assay
For assay [1], the system named is Nucleic Acid. Nature of the assay: Binding affinity to synthetic double stranded DNA D1 at 1.5 uM at pH 6.0 by thermal denaturation study. The method in brief:
(§1)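 Parallel triplex melting: target duplex assembled from strands at 1.0 µM each, TFO third strand added at 1.5 µM. Buffer 20 mM sodium cacodylate, 100 mM NaCl, 10 mM MgCl₂, at the pH of the line. Samples heated to 80 °C for 5 min, cooled to 5 °C and held 30 min. Absorbance read at 260 nm while heating at 1.0 °C/min; Tm taken as the first-derivative maximum.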

Assay [2] deals with Nucleic Acid. Nature of the assay: Binding affinity to synthetic double stranded DNA D4 at 1.5 uM at pH 6.0 by thermal denaturation study. The method in brief:
as §1

Assay [3] concerns Nucleic Acid. Nature of the assay: Binding affinity to synthetic oligonucleotide ON19 at 1.0 uM at pH 6.0 by thermal denaturation study. The method in brief: (§2)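 Duplex melting: complementary strands at 1.0 µM each in 20 mM sodium cacodylate, 100 mM NaCl, 10 mM MgCl₂, at the pH of the line. Annealed at 80 °C for 5 min, then cooled to 5 °C and held 30 min. UV absorbance read at 260 nm with heating at 1.0 °C/min; Tm is the maximum of the first-derivative curve.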

Assay [4] deals with Nucleic Acid. Nature of the assay: Binding affinity to synthetic double stranded DNA D1 at 1.5 uM at pH 7.2 by thermal denaturation study. The method in brief: as §1
In assay [5] the test system is Nucleic Acid. Description: Binding affinity to synthetic double stranded DNA D3 at 1.5 uM at pH 6.0 by thermal denaturation study. Summed up:
as §1

Assay [6] deals with Nucleic Acid. Nature of the assay: Binding affinity to synthetic double stranded DNA D2 at 1.5 uM at pH 6.0 by thermal denaturation study. The method in brief:
as §1

The subject of assay [7] is Nucleic Acid. Nature of the assay: Binding affinity to synthetic oligonucleotide ON18 at 1.0 uM at pH 6.0 by thermal denaturation study. Summed up: as §2
Assay [8] relates to Nucleic Acid. Nature of the assay: Binding affinity to synthetic oligonucleotide ON20 at 1.0 uM at pH 7.0 by thermal denaturation study. The method in brief: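 DNA/RNA antiparallel duplex: each strand at 1.0 µM in 10 mM sodium phosphate, 140 mM NaCl, 1 mM EDTA, pH 7.0. Heated to 80 °C for 5 min, cooled to 5 °C and held 30 min. Absorbance followed at 260 nm during a 1.0 °C/min temperature ramp; Tm is the first-derivative maximum.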

For assay [9], the system named is Nucleic Acid. Description: Binding affinity to synthetic oligonucleotide ON19 at 1.0 uM at pH 7.2 by thermal denaturation study. Summed up:
as §2

For `Cc1cn([C@H]2C[C@H](OP(=O)(O)OC[C@H]3O[C@@H](n4cc(C)c(=O)[nH]c4=O)C[C@@H]3O[PH](O)(O)OC[C@H]3O[C@@H](n4cc(C)c(=O)[nH]c4=O)C[C@@H]3OP(=O)(O)OC[C@H]3O[C@@H](n4cc(C)c(=O)[nH]c4=O)C[C@@H]3OP(=O)(O)OC[C@H]3O[C@@H](n4cc(C)c(=O)[nH]c4=O)C[C@@H]3O)[C@@H](COC[C@H](CCOc3ccc(-c4nc5c6ccccc6c6ccccc6c5[nH]4)c4ccccc34)OP(=O)(O)O[C@H]3C[C@H](n4cc(C)c(=O)[nH]c4=O)O[C@@H]3COP(=O)(O)O[C@H]3C[C@H](n4ccc(N)nc4=O)O[C@@H]3COP(=O)(O)O[C@H]3C[C@H](n4cc(C)c(=O)[nH]c4=O)O[C@@H]3COP(=O)(O)O[C@H]3C[C@H](n4cc(C)c(=O)[nH]c4=O)O[C@@H]3COP(=O)(O)O[C@H]3C[C@H](n4cc(C)c(=O)[nH]c4=O)O[C@@H]3COP(=O)(O)O[C@H]3C[C@H](n4ccc(N)nc4=O)O[C@@H]3COP(=O)(O)O[C@H]3C[C@H](n4ccc(N)nc4=O)O[C@@H]3COP(=O)(O)O[C@H]3C[C@H](n4ccc(N)nc4=O)O[C@@H]3COP(=O)(O)O[C@H]3C[C@H](n4ccc(N)nc4=O)O[C@@H]3CO)O2)c(=O)[nH]c1=O`, the Tm (as a rule, the temperature at the midpoint of the melting transition) in the assay on Nucleic Acid [1] is 38.5 °C; with Nucleic Acid [2], 26 °C; in the assay with Nucleic Acid [3], 47.5 °C; in the assay on Nucleic Acid [4] it was 18.5 °C; in the assay on Nucleic Acid [5], 22.5 °C; with Nucleic Acid [6], 21 °C. The midpoint of thermal melting (Tm) in the assay with Nucleic Acid [7] was 19.5 °C; with Nucleic Acid [8] it was 49.5 °C; with Nucleic Acid [9], 47.5 °C.
Consider `Cc1cn([C@H]2C[C@H](OP(=O)(O)OC[C@H]3O[C@@H](n4cc(C)c(=O)[nH]c4=O)C[C@@H]3OP(=O)(O)OC[C@H]3O[C@@H](n4cc(C)c(=O)[nH]c4=O)C[C@@H]3OP(=O)(O)OC[C@H]3O[C@@H](n4ccc(N)nc4=O)C[C@@H]3OP(=O)(O)OC[C@H]3O[C@@H](n4cc(C)c(=O)[nH]c4=O)C[C@@H]3OP(=O)(O)OC[C@H]3O[C@@H](n4cc(C)c(=O)[nH]c4=O)C[C@@H]3OP(=O)(O)OC[C@H]3O[C@@H](n4cc(C)c(=O)[nH]c4=O)C[C@@H]3O[PH](O)(O)OC[C@H]3O[C@@H](n4cc(C)c(=O)[nH]c4=O)C[C@@H]3OP(=O)(O)OC[C@H]3O[C@@H](n4cc(C)c(=O)[nH]c4=O)C[C@@H]3OP(=O)(O)OC[C@H]3O[C@@H](n4cc(C)c(=O)[nH]c4=O)C[C@@H]3OP(=O)(O)O[C@H](CO)CCOc3ccc(-c4nc5c6ccccc6c6ccccc6c5[nH]4)cc3)[C@@H](COP(=O)(O)O[C@H]3C[C@H](n4ccc(N)nc4=O)O[C@@H]3COP(=O)(O)O[C@H]3C[C@H](n4ccc(N)nc4=O)O[C@@H]3COP(=O)(O)O[C@H]3C[C@H](n4ccc(N)nc4=O)O[C@@H]3COP(=O)(O)O[C@H]3C[C@H](n4ccc(N)nc4=O)O[C@@H]3CO)O2)c(=O)[nH]c1=O`, for which the Tm came to 43.5 °C in the assay with Nucleic Acid [1]; 54 °C in the assay on Nucleic Acid [3]; 20 °C with Nucleic Acid [4]; 31.5 °C in the assay with Nucleic Acid [7]; 55.5 °C with Nucleic Acid [8]; 54 °C in the assay with Nucleic Acid [9].
Take `Cc1cn([C@H]2C[C@H](OP(=O)(O)OC[C@H]3O[C@@H](n4ccc(N)nc4=O)C[C@@H]3OP(=O)(O)OC[C@H]3O[C@@H](n4cc(C)c(=O)[nH]c4=O)C[C@@H]3OP(=O)(O)O[C@@H](CCOc3ccc(-c4nc5c6ccccc6c6ccccc6c5[nH]4)c4ccccc34)COC[C@H]3O[C@@H](n4cc(C)c(=O)[nH]c4=O)C[C@@H]3OP(=O)(O)OC[C@H]3O[C@@H](n4cc(C)c(=O)[nH]c4=O)C[C@@H]3O[PH](O)(O)OC[C@H]3O[C@@H](n4cc(C)c(=O)[nH]c4=O)C[C@@H]3OP(=O)(O)OC[C@H]3O[C@@H](n4cc(C)c(=O)[nH]c4=O)C[C@@H]3OP(=O)(O)OC[C@H]3O[C@@H](n4cc(C)c(=O)[nH]c4=O)C[C@@H]3O)[C@@H](COC[C@H](CCOc3ccc(-c4nc5c6ccccc6c6ccccc6c5[nH]4)c4ccccc34)OP(=O)(O)O[C@H]3C[C@H](n4cc(C)c(=O)[nH]c4=O)O[C@@H]3COP(=O)(O)O[C@H]3C[C@H](n4cc(C)c(=O)[nH]c4=O)O[C@@H]3COP(=O)(O)O[C@H]3C[C@H](n4ccc(N)nc4=O)O[C@@H]3COP(=O)(O)O[C@H]3C[C@H](n4ccc(N)nc4=O)O[C@@H]3COP(=O)(O)O[C@H]3C[C@H](n4ccc(N)nc4=O)O[C@@H]3COP(=O)(O)O[C@H]3C[C@H](n4ccc(N)nc4=O)O[C@@H]3CO)O2)c(=O)[nH]c1=O`: the melting temperature (Tm) in the assay with Nucleic Acid [1] was found to be 46.5 °C; with Nucleic Acid [2] it was 17.5 °C; in the assay on Nucleic Acid [3], 38.5 °C; with Nucleic Acid [4], 15 °C; with Nucleic Acid [5], 33.5 °C; in the assay on Nucleic Acid [6] it was 24 °C. Also, the Tm in the assay with Nucleic Acid [7] came to 20.5 °C; in the assay on Nucleic Acid [8], 42.5 °C; in the assay with Nucleic Acid [9] it was 38.5 °C.
On to `Cc1cn([C@H]2C[C@H](OP(=O)(O)OC[C@H]3O[C@@H](n4cc(C)c(=O)[nH]c4=O)C[C@@H]3O[PH](O)(O)OC[C@H]3O[C@@H](n4cc(C)c(=O)[nH]c4=O)C[C@@H]3OP(=O)(O)OC[C@H]3O[C@@H](n4cc(C)c(=O)[nH]c4=O)C[C@@H]3OP(=O)(O)OC[C@H]3O[C@@H](n4cc(C)c(=O)[nH]c4=O)C[C@@H]3O)[C@@H](COC[C@H](CCOc3ccc(-c4nc5c6ccccc6c6ccccc6c5[nH]4)cc3)OP(=O)(O)O[C@H]3C[C@H](n4cc(C)c(=O)[nH]c4=O)O[C@@H]3COP(=O)(O)O[C@H]3C[C@H](n4ccc(N)nc4=O)O[C@@H]3COP(=O)(O)O[C@H]3C[C@H](n4cc(C)c(=O)[nH]c4=O)O[C@@H]3COP(=O)(O)O[C@H]3C[C@H](n4cc(C)c(=O)[nH]c4=O)O[C@@H]3COP(=O)(O)O[C@H]3C[C@H](n4cc(C)c(=O)[nH]c4=O)O[C@@H]3COP(=O)(O)O[C@H]3C[C@H](n4ccc(N)nc4=O)O[C@@H]3COP(=O)(O)O[C@H]3C[C@H](n4ccc(N)nc4=O)O[C@@H]3COP(=O)(O)O[C@H]3C[C@H](n4ccc(N)nc4=O)O[C@@H]3COP(=O)(O)O[C@H]3C[C@H](n4ccc(N)nc4=O)O[C@@H]3CO)O2)c(=O)[nH]c1=O`, for which the Tm with Nucleic Acid [1] stood at 48.5 °C; with Nucleic Acid [2], 35.5 °C; in the assay with Nucleic Acid [3], 51 °C; in the assay on Nucleic Acid [4], 33.5 °C; in the assay on Nucleic Acid [5], 33 °C; in the assay on Nucleic Acid [6], 30.5 °C. Further, the Tm with Nucleic Acid [7] was determined as 31.5 °C; in the assay on Nucleic Acid [8], 53 °C; with Nucleic Acid [9] it was 51 °C.
Consider `Cc1cn([C@H]2C[C@H](OP(=O)(O)OC[C@H]3O[C@@H](n4ccc(N)nc4=O)C[C@@H]3OP(=O)(O)OC[C@H]3O[C@@H](n4cc(C)c(=O)[nH]c4=O)C[C@@H]3OP(=O)(O)O[C@@H](CCOc3ccc(-c4nc5c6ccccc6c6ccccc6c5[nH]4)cc3)COC[C@H]3O[C@@H](n4cc(C)c(=O)[nH]c4=O)C[C@@H]3OP(=O)(O)OC[C@H]3O[C@@H](n4cc(C)c(=O)[nH]c4=O)C[C@@H]3O[PH](O)(O)OC[C@H]3O[C@@H](n4cc(C)c(=O)[nH]c4=O)C[C@@H]3OP(=O)(O)OC[C@H]3O[C@@H](n4cc(C)c(=O)[nH]c4=O)C[C@@H]3OP(=O)(O)OC[C@H]3O[C@@H](n4cc(C)c(=O)[nH]c4=O)C[C@@H]3O)[C@@H](COC[C@H](CCOc3ccc(-c4nc5c6ccccc6c6ccccc6c5[nH]4)cc3)OP(=O)(O)O[C@H]3C[C@H](n4cc(C)c(=O)[nH]c4=O)O[C@@H]3COP(=O)(O)O[C@H]3C[C@H](n4cc(C)c(=O)[nH]c4=O)O[C@@H]3COP(=O)(O)O[C@H]3C[C@H](n4ccc(N)nc4=O)O[C@@H]3COP(=O)(O)O[C@H]3C[C@H](n4ccc(N)nc4=O)O[C@@H]3COP(=O)(O)O[C@H]3C[C@H](n4ccc(N)nc4=O)O[C@@H]3COP(=O)(O)O[C@H]3C[C@H](n4ccc(N)nc4=O)O[C@@H]3CO)O2)c(=O)[nH]c1=O`, for which the Tm with Nucleic Acid [1] worked out at 51.5 °C; with Nucleic Acid [2], 42 °C; in the assay with Nucleic Acid [3] it was 49 °C; in the assay on Nucleic Acid [4], 37 °C; in the assay on Nucleic Acid [5], 37 °C; in the assay with Nucleic Acid [6], 35.5 °C. Further, the melting temperature (Tm) in the assay with Nucleic Acid [7] is 37.5 °C; with Nucleic Acid [8], 49.5 °C; in the assay with Nucleic Acid [9], 50.5 °C.
On to `Cc1cn([C@H]2C[C@H](OP(=O)(O)OC[C@H]3O[C@@H](n4cc(C)c(=O)[nH]c4=O)C[C@@H]3OP(=O)(O)OC[C@H]3O[C@@H](n4cc(C)c(=O)[nH]c4=O)C[C@@H]3O[PH](O)(O)OC[C@H]3O[C@@H](n4cc(C)c(=O)[nH]c4=O)C[C@@H]3OP(=O)(O)OC[C@H]3O[C@@H](n4cc(C)c(=O)[nH]c4=O)C[C@@H]3OP(=O)(O)OC[C@H]3O[C@@H](n4cc(C)c(=O)[nH]c4=O)C[C@@H]3O)[C@@H](COC[C@@H](CCOc3ccc(-c4nc5c6ccccc6c6ccccc6c5[nH]4)c4ccccc34)OP(=O)(O)O[C@H]3C[C@H](n4ccc(N)nc4=O)O[C@@H]3COP(=O)(O)O[C@H]3C[C@H](n4cc(C)c(=O)[nH]c4=O)O[C@@H]3COP(=O)(O)O[C@H]3C[C@H](n4cc(C)c(=O)[nH]c4=O)O[C@@H]3COP(=O)(O)O[C@H]3C[C@H](n4cc(C)c(=O)[nH]c4=O)O[C@@H]3COP(=O)(O)O[C@H]3C[C@H](n4ccc(N)nc4=O)O[C@@H]3COP(=O)(O)O[C@H]3C[C@H](n4ccc(N)nc4=O)O[C@@H]3COP(=O)(O)O[C@H]3C[C@H](n4ccc(N)nc4=O)O[C@@H]3COP(=O)(O)O[C@H]3C[C@H](n4ccc(N)nc4=O)O[C@@H]3CO)O2)c(=O)[nH]c1=O`, for which the Tm in the assay on Nucleic Acid [1] is 35.5 °C; in the assay on Nucleic Acid [3], 46 °C; with Nucleic Acid [4], 18.5 °C; in the assay on Nucleic Acid [7], 23 °C; in the assay with Nucleic Acid [8] it was 49 °C; with Nucleic Acid [9], 46 °C.

The values above are taken from ChEMBL document CHEMBL1151702, “Using an aryl phenanthroimidazole moiety as a conjugated flexible intercalator to improve the hybridization efficiency of a triplex-forming oligonucleotide” (Bioorg Med Chem, 2008).
